In ChEMBL document CHEMBL4422628, “Discovery of first-in-class thiazole-based dual FFA1/PPARδ agonists as potential anti-diabetic agents” (Eur J Med Chem, 2019) one finds EC50 and Activity data, which are given here for 31 compounds.

What all share (format): cell-based
The target of assay [1] is T1, Peroxisome proliferator-activated receptor delta (Homo sapiens, UniProt Q03181).
T1 sequence (Q03181 whole entry): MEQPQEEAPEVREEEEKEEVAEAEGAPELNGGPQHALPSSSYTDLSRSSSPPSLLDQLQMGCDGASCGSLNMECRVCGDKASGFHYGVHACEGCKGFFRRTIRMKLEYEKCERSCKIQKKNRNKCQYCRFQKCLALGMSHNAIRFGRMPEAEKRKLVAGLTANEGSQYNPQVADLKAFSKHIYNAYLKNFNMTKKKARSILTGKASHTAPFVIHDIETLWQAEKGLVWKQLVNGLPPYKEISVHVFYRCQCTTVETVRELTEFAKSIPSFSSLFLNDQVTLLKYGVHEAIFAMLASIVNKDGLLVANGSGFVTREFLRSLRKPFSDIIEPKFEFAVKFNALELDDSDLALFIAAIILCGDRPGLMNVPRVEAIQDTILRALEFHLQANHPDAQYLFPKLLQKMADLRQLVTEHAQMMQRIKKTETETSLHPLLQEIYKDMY
Nature of the assay: Transactivation of GAL4-fused human PPARdelta LBD expressed in HEK293 cells after 18 hrs by luciferase reporter gene assay. A general note: A reporter such as luciferase makes a cellular process visible.

In assay [2] the target is T2, Free fatty acid receptor 1 (Homo sapiens, UniProt O14842). Nature of the assay: Agonist activity at human FFA1 receptor expressed in CHO cells by Fluo 4-AM dye based FLIPR assay. In outline: (§1)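 hFFA1-expressing CHO cells were loaded for 1 h at 37 °C with buffer containing 2.5 μg/mL Fluo 4-AM, 0.1% fatty acid-free BSA and 2.5 mmol/L probenecid. Compounds were added and calcium flux was read on FLIPR. Activity = (A–B)/(C–B)×100%, where A is the compound response, B the vehicle response and C the 10 μM γ-linolenic acid response.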
T2 sequence (O14842 whole entry): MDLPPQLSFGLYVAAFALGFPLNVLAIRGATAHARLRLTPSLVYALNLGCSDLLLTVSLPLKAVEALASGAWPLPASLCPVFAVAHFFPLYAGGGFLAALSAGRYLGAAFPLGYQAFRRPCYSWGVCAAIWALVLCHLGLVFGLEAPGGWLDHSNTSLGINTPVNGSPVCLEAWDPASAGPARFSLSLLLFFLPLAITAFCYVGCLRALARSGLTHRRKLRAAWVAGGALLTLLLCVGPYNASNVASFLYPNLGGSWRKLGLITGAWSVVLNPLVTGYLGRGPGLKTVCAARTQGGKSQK

Assay [3] has as its target T3, Peroxisome proliferator-activated receptor delta (Homo sapiens) (UniProt Q03181).
T3 sequence (whole entry): T1 sequence (Q03181 whole entry)
Nature of the assay: Transactivation of GAL4-fused human PPARdelta LBD expressed in HEK293 cells assessed as activity percentage at 10 uM after 18 hrs by luciferase reporter gene assay relative to control. The method, boiled down:
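HepG2 or HEK293 cells were transfected with pBIND-PPARα, -δ or -γ (GAL4 fusion). Compounds at varying concentrations were incubated for 18 h. Cells were then lysed and firefly and renilla luciferase were read by dual-luciferase assay.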

For assay [4], the target named is T2, Free fatty acid receptor 1. The experiment in a line: Agonist activity at human FFA1 receptor expressed in CHO cells assessed as activity percentage at 10 uM by Fluo 4-AM dye based FLIPR assay relative to control. In outline: as §1

As for `Cc1sc(-c2ccccc2)nc1COc1ccc(OCC(=O)O)c(F)c1`, the EC50 in assay [1] and in assay [2] was over 10000 nM throughout. Further, the results for the Activity in assay [3] and in assay [4] were 31% and 37%, respectively.

As to `Cc1nc(-c2ccccc2)sc1COc1ccc2c(c1)OCC2CC(=O)O` (stereo not given), the EC50 (in general, the midpoint of the concentration-response curve) came to 863 nM in assay [1] and 102 nM in assay [2].

For the compound `O=C(O)COc1ccc(OCc2nc(-c3ccccc3)cs2)cc1F`, the EC50 in assay [1] and in assay [2] was over 10000 nM each time. For the same compound, the results for the Activity in assay [3] and in assay [4] were 11% and 15%, respectively.

`Cc1cc(OCc2nnc(-c3ccccc3)s2)ccc1OCC(=O)O`: the EC50 in assay [1] and in assay [2] was over 10000 nM each time. For the same compound, the Activity in assay [3] amounted to 9%; in assay [4] it was 1%.

On to `Cc1nc(-c2ccc(F)cc2)sc1COc1ccc(OCC(=O)O)c(F)c1`, for which the figures for the EC50 in assay [1] and in assay [2] were 729 nM and 112 nM, respectively.

In the case of `Cc1cc(OCc2csc(-c3ccccc3)n2)ccc1OCC(=O)O`, the EC50 in assay [1] and in assay [2] was over 10000 nM in each case. Further, the figures for the Activity in assay [3] and in assay [4] were 35% and 5%, respectively.

In the case of `Cc1cc(OCc2sc(-c3ccccc3)nc2C)ccc1OCC(=O)O`, the EC50 in assay [1] was 1650 nM; in assay [2], over 10000 nM. The Activity in assay [4] worked out at 13%.

Take `Cc1nc(-c2ccc(F)cc2)sc1COc1ccc(S(=O)(=O)CC(=O)O)cc1`: the EC50 in assay [1] is over 10000 nM; in assay [2], 253 nM.

For the compound `O=C(O)COc1ccc(OCc2csc(-c3ccccc3)n2)cc1F`, the EC50 in assay [1] and in assay [2] was over 10000 nM throughout. Further, the Activity is 20% in assay [3] and 23% in assay [4].

As for `Cc1ccc(-c2nc(C)c(COc3ccc4c(c3)OCC4CC(=O)O)s2)cc1` (stereo not given), the EC50 in assay [1] was 218 nM; in assay [2], 94 nM.

On to `Cc1nc(-c2ccc(F)cc2)sc1COc1ccc2c(c1)OCC2CC(=O)O` (stereo not given), for which the results for the EC50 in assay [1] and in assay [2] were 306 nM and 79 nM, respectively.

As for `Cc1nc(-c2ccccc2)oc1COc1ccc(OCC(=O)O)c(F)c1`, the EC50 in assay [1] stood at 2660 nM; in assay [2] it was 1350 nM.

On to `O=C(O)COc1ccc(OCc2nnc(-c3ccccc3)s2)cc1F`, for which the EC50 in assay [1] and in assay [2] was over 10000 nM each time. Further, the values for the Activity in assay [3] and in assay [4] were 4% and 19%, respectively.

As to `Cc1nc(-c2ccc(C(F)(F)F)cc2)sc1COc1ccc(OCC(=O)O)c(F)c1`, the EC50 in assay [1] turned out to be 436 nM; in assay [2] it was 149 nM.

As for `O=C(O)COc1ccc(OCc2ncc(-c3ccccc3)s2)cc1F`, the EC50 in assay [1] and in assay [2] was over 10000 nM each time. The Activity in assay [3] came out at 23%; in assay [4], 31%.

In the case of `Cc1sc(-c2ccccc2)nc1CNc1ccc(OCC(=O)O)c(F)c1`, the EC50 in assay [1] and in assay [2] was over 10000 nM throughout. For the same compound, the Activity in assay [3] came out at 12%; in assay [4], 42%.

Consider `Cc1nc(-c2ccc(C(F)(F)F)cc2)sc1COc1ccc2c(c1)OCC2CC(=O)O` (stereo not given), for which the EC50 in assay [1] was determined as 175 nM; in assay [2], 113 nM.

Regarding `Cc1cccc(-c2nc(C)c(COc3ccc(OCC(=O)O)c(F)c3)s2)c1`, the figures for the EC50 in assay [1] and in assay [2] were 1160 nM and 247 nM, respectively.

Take `Cc1ccc(-c2nc(C)c(COc3ccc(OCC(=O)O)c(F)c3)s2)cc1`: the EC50 in assay [1] is 564 nM; in assay [2], 156 nM.

Consider `[2H]C([2H])(Cc1ccc(OCc2sc(-c3ccc(C(F)(F)F)cc3)nc2C)cc1)C(=O)O`, for which the results for the EC50 in assay [1] and in assay [2] were 376 nM and 325 nM, respectively.

As for `COc1ccc(-c2nc(C)c(COc3ccc4c(c3)OCC4CC(=O)O)s2)cc1` (stereo not given), the values for the EC50 in assay [1] and in assay [2] were 920 nM and 156 nM, respectively.

Take `Cc1cc(OCc2ncc(-c3ccccc3)o2)ccc1OCC(=O)O`: the EC50 in assay [1] and in assay [2] was over 10000 nM in each case. In addition, the Activity in assay [3] came out at 12%; in assay [4], 2%.

For the compound `Cc1nc(-c2ccccc2)sc1COc1ccc(OCC(=O)O)c(F)c1`, the figures for the EC50 in assay [1] and in assay [2] were 1320 nM and 374 nM, respectively.

On to `[2H]C([2H])(Cc1ccc(OCc2sc(-c3ccc(F)cc3)nc2C)cc1)C(=O)O`, for which the EC50 in assay [1] came to 529 nM; in assay [2] it was 251 nM.

Take `O=C(O)COc1ccc(OCc2ncc(-c3ccccc3)o2)cc1F`: the EC50 in assay [1] and in assay [2] was over 10000 nM each time. Moreover, the Activity in assay [3] was 8%; in assay [4] it was 2%.

Take `Cc1nc(-c2ccccc2)sc1COc1ccc(S(=O)(=O)CC(=O)O)cc1`: the EC50 in assay [1] is over 10000 nM; in assay [2] it was 370 nM.

As for `Cc1nc(-c2cccc(F)c2)sc1COc1ccc(OCC(=O)O)c(F)c1`, the values for the EC50 in assay [1] and in assay [2] were 780 nM and 185 nM, respectively.

Regarding `Cc1nc(-c2ccc(Cl)cc2)sc1COc1ccc2c(c1)OCC2CC(=O)O` (stereo not given), the EC50 in assay [1] amounted to 264 nM; in assay [2], 105 nM.

In the case of `O=C(O)COc1ccc(OCc2nnc(-c3ccccc3)o2)cc1F`, the EC50 in assay [1] and in assay [2] was over 10000 nM throughout. Besides, the values for the Activity in assay [3] and in assay [4] were 3% and 6%, respectively.

As to `[2H]C([2H])(Cc1ccc(OCc2sc(-c3ccccc3)nc2C)cc1)C(=O)O`, the EC50 stood at 972 nM in assay [1] and 590 nM in assay [2].

Regarding `Cc1cc(OCc2sc(-c3ccc(C(F)(F)F)cc3)nc2C)ccc1OCC(=O)O`, the EC50 was 315 nM in assay [1] and over 10000 nM in assay [2].
